Experimental data as given in PubChem BioAssay AID463171 (The Scripps Research Institute Molecular Screening Center, 2010).
Activity calls are given as the source filed them.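 The calls were made as follows: active = p27 reporter light at least 10 times the solvent-only level, showing blocked p27 breakdown; inactive = ratio under 10.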

Biological target: Cyclin-dependent kinase inhibitor 1B (Homo sapiens) (UniProt P46527)
Experiment: inhibitors of p27 turnover in HeLa cells, late-stage follow-up, counter-screen for Wee1 degradation inhibitor project, cell-based, luminescence, p27-luciferase fusion, powder samples (AID 463171)
Conditions: HeLa p27-luciferase fusion stability, at 0.1 µM, stronger effect = higher value
In short: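 Material – human HeLa cells transiently expressing a p27-luciferase fusion reporter · Dosing – single nominal 100 nM (0.1 µM) compound dose · Incubation – compound exposure 20 h at 37 °C, cells 48 h post-transfection · Technique – Brite-lite luminescence · Evaluation – average fold change versus DMSO vehicle · Control set – DMSO vehicle-treated cells as reference · Repeats – quadruplicate wells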

Cyclin-dependent kinase inhibitor 1B (Homo sapiens), sequence (P46527 whole entry, looked up, the tested form may be a part): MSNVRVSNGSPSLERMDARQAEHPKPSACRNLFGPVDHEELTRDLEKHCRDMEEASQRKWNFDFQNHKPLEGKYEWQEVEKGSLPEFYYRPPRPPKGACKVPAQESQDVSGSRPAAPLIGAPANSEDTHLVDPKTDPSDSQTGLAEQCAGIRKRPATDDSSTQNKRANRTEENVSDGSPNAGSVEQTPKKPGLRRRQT

`O=[N+]([O-])c1cccc2[nH]c(CNc3nc(N4CCOCC4)nc4c3ncn4-c3ccsc3)nc12` was tested, and the fold change was 4.61 (inactive).
In the case of `c1ccc2[nH]c(CNc3nc(N4CCOCC4)nc4c3ncn4-c3ccsc3)nc2c1`, the fold change is reported as 3.13 (inactive).
